Measurements from different studies.
CTSL: Procathepsin L (CTSL, Homo sapiens, UniProt P07711)

Nc1ncnc2c1ncn2[C@@H]1O[C@H](COP(=O)(O)OP(=O)(O)OP(=O)(O)OP(=O)(O)OP(=O)(O)OC[C@H]2O[C@@H](n3cnc4c(N)ncnc43)[C@H](O)[C@@H]2O)[C@@H](O)[C@H]1O — Km (Oxidized purine nucleoside triphosphate hydrolase (NUDT1, Homo sapiens, UniProt P36639); enzyme activity; substrate): 26 µM
N=c1c[n+](N2CCOCC2)[n-]o1 — KI (inactivation) (NAD-dependent protein deacetylase sirtuin-1 (SIRT1, Homo sapiens, UniProt Q96EB6); enzyme activity; inhibitor): 27 µM
Cc1cc([C@@H](C)Nc2ccccc2C(=O)O)c2nc(N3CCC(F)(F)CC3)c(C#N)c(=O)n2c1 — remaining binding (Serine/threonine-protein kinase STK11 (STK11, Homo sapiens, UniProt Q15831); binding; competition with immobilised ligand; 1 µM): 92%
CC(C)=CCC(O)C1=CC(=O)c2c(O)ccc(O)c2C1=O (stereo not shown) — remaining activity (CTSL; enzyme activity; inhibitor; 100 µM): 113%
C=CC(=O)N1CCC(COCC(=O)N2CCN(c3nc(-c4cnc(N)nc4C(F)F)nc(N4CCOC[C@@H]4C)n3)CC2)CC1 — remaining binding (Ephrin type-B receptor 1 (EPHB1, Homo sapiens, UniProt P54762); binding; competition with immobilised ligand; 1 µM): 100%
COc1cc(-c2cncc3c2CN(C)Cc2cc(N4CCNCC4)ccc2-3)cc(OC)c1OC — remaining activity (Tau-tubulin kinase 2 (TTBK2, Homo sapiens, UniProt Q6IQ55); enzyme activity; inhibitor; 1 µM): 104%
O=C1/C(=C/c2ccc(O)c(O)c2)COc2cc(O)ccc21 — remaining activity (CTSL; enzyme activity; inhibitor; 100 µM): 26.7%
Oc1ncnc2[nH]ncc12 — inhibition (Xanthine dehydrogenase/oxidase (XDH, Bos taurus, UniProt P80457); enzyme activity; inhibitor; absorbance; 53 µg/mL): 100%
C=CC(C)(C)c1cc(/C=C/C(=O)c2ccc(O)cc2)c(OC)cc1O — remaining activity (CTSL; enzyme activity; inhibitor; 100 µM): 95.1%
CNc1ncc2c(/C=C/C(=O)N3CCC(OC)CC3)nn(Cc3cccc(C(F)(F)F)c3)c2n1 — remaining activity (Tyrosine-protein kinase Blk (BLK, Homo sapiens, UniProt P51451); enzyme activity; inhibitor; radiometric; 1 µM): 84%
